ChEMBL document CHEMBL3286113, “New potent antibacterial oxazolidinone (MRX-I) with an improved class safety profile” (J Med Chem, 2014)
In brackets after ≈: the same amount, converted by molar mass. Activity calls are given as the source filed them. No cut-off for these calls is given here.

How the values were obtained:
[1] = Elimination half life in fasted human at 600 mg, po administered as single dose; type: ADME, organism-based; settings: in vivo, read-out: beta t1/2 (converted)
In short: (§1)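 Healthy volunteers (12; six of each sex) in a three-period Latin-square crossover. Each received single oral doses of 300, 600 and 900 mg under fasting conditions, with a 1-week washout between doses. Parameters from a noncompartmental model.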

[2] = Cmax in fasted human at 900 mg, po administered as single dose; type: ADME, organism-based; parameters: dose 900 mg, route oral; settings: in vivo; in short: as §1
[3] = AUC (0 to 24 hrs) in human at 600 mg, po administered as single dose with meal measured on day 1; type: ADME, organism-based; parameters: time < 24 hr, dose 600 mg, route oral; settings: plasma
In short: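 Randomized, double-blind, placebo-controlled multiple-dose study in 32 healthy subjects (half male, half female). Subjects took 28 oral doses of 600 or 800 mg over 15 days, each with a meal. A single dose was given on days 1 and 15 for full PK, and doses were given Q12h from day 2 to day 14. AUC0−24 was measured on days 1 and 15.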

[4] = Cmax in human at 800 mg, po administered as single dose with meal measured on day 15; type: ADME, organism-based; parameters: dose 800 mg, route oral; settings: in vivo
In short: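 Randomized, double-blind, placebo-controlled multiple-dose study in 32 healthy subjects, half male and half female. Each dose was taken with a meal, at 600 or 800 mg, 28 doses over 15 days. A single dose on days 1 and 15 gave full PK; BID (Q12h) dosing ran on days 2–14.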

[5] = test system: Rattus norvegicus; experiment: Toxicity in female rat assessed as effect on hematocrit level at 20 mg/kg/day, po bid administered for 4 weeks (reference value: 39.08%); type: organism-based; parameters: route oral; settings: in vivo, 672 h
[6] = test system: Rattus norvegicus; experiment: Toxicity in female rat assessed as effect on lymphocyte count at 20 mg/kg/day, po bid administered for 4 weeks (reference value: 74.8%); type: organism-based; parameters: route oral; settings: in vivo, 672 h
[7] = test system: Rattus norvegicus; experiment: Toxicity in female rat assessed as effect on WBC count at 200 to 300 mg/kg/day, po bid administered for 4 weeks (reference value: 3.66 x 10^9/L); type: organism-based; parameters: route oral; settings: in vivo, 672 h
[8] = test system: Rattus norvegicus; experiment: Toxicity in female rat assessed as effect on platelet count at 200 to 300 mg/kg/day, po bid administered for 4 weeks (reference value: 654.6 x 10^9/L); type: organism-based; parameters: route oral; settings: in vivo, 672 h
[9] = AUC (0 to 24 hrs) in female rat at 100 mg/kg/day, po bid administered for 4 weeks; type: ADME, organism-based; parameters: time < 24 hr, dose 100 mg/kg/day, route oral; settings: plasma
In short: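 Repeat-dose toxicity study in rats (10/gender/group) dosed orally twice daily for 4 weeks, then a 4-week recovery period; the top dose was raised from 200 to 300 mg/kg/day on day 15. Blood was taken on days 1, 14 and 28 for toxicokinetics, and AUC0−24 was reported for females.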

[10] = molecular target: T1, Amine oxidase [flavin-containing] A (Homo sapiens, UniProt P21397); experiment: Inhibition of MAO-A (unknown origin) using tyramine as substrate after 30 to 60 mins by fluorescence plate reader analysis
T1 sequence (P21397 whole entry): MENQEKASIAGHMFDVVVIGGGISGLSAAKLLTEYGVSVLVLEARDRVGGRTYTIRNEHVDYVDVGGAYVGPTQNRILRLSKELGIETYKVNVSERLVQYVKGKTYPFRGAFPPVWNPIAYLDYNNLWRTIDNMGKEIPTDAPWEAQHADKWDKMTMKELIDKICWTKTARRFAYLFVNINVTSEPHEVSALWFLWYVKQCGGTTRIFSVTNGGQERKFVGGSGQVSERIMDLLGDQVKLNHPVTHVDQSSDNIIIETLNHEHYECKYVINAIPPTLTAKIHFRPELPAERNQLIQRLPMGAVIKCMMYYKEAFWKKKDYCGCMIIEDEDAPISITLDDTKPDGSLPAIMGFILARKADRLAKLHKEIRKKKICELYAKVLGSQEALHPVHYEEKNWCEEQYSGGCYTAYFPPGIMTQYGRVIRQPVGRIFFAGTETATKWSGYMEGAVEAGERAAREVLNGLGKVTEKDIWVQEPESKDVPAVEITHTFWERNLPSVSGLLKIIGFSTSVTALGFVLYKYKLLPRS

[11] = molecular target: MAO-A (Homo sapiens, UniProt P21397); experiment: Ratio of compound IC50 to linezolid IC50 for MAO-A (unknown origin) by fluorescence plate reader analysis; type: ADME
[12] = molecular target: Cytochrome P450 2C9 (Homo sapiens, UniProt P11712); experiment: Inhibition of CYP2C9 (unknown origin) at 1 to 200 uM; type: ADME
Cytochrome P450 2C9, sequence (P11712 whole entry): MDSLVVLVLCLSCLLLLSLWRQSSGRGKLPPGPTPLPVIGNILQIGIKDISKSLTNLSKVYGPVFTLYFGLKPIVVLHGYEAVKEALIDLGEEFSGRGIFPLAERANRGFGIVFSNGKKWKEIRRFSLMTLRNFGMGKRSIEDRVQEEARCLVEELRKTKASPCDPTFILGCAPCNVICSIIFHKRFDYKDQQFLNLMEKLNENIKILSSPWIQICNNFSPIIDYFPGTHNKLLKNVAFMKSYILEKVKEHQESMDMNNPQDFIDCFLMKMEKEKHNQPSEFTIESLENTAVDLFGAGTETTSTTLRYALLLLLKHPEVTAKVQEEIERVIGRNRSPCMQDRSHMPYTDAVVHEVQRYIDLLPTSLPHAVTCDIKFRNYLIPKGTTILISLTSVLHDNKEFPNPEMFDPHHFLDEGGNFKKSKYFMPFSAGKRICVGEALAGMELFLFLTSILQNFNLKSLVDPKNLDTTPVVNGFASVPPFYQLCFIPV

[13] = test system: Staphylococcus haemolyticus; experiment: Antibacterial activity against Staphylococcus haemolyticus; type: functional
[14] = test system: Staphylococcus; experiment: Antibacterial activity against beta-lactamase-negative Staphylococcus; type: functional
[15] = test system: Streptococcus pneumoniae; experiment: Bactericidal activity against penicillin-sensitive Streptococcus pneumoniae; type: functional
[16] = test system: Streptococcus pneumoniae; experiment: Bactericidal activity against penicillin-resistant Streptococcus pneumoniae; type: functional
[17] = test system: Staphylococcus aureus; experiment: Antibacterial activity against Staphylococcus aureus assessed as low frequency of spontaneous resistance; type: functional, organism-based
[18] = test system: Staphylococcus aureus; experiment: Antibacterial activity against Staphylococcus aureus measured after 2 serial passages; type: functional
[19] = test system: Staphylococcus aureus; experiment: Antibacterial activity against Staphylococcus aureus measured after 3 serial passages; type: functional
[20] = test system: Streptococcus pneumoniae; experiment: Antibacterial activity against penicillin intermediate-sensitive Streptococcus pneumoniae ATCC 49619 clinical isolate; type: functional
[21] = test system: Streptococcus pneumoniae; experiment: Antibacterial activity against penicillin-resistant Streptococcus pneumoniae isolate 0613; type: functional
[22] = test system: Staphylococcus aureus; experiment: Antibacterial activity against methicillin-resistant Staphylococcus aureus isolate 0612 in po dosed mouse systemic infection model; type: functional; settings: isolate 0612, po
[23] = test system: Staphylococcus aureus; experiment: Antibacterial activity against methicillin-resistant Staphylococcus aureus isolate 0605 in po dosed mouse systemic infection model; type: functional; settings: isolate 0605, po
[24] = test system: Staphylococcus aureus; experiment: Antibacterial activity against methicillin-sensitive Staphylococcus aureus ATCC 29213 in mouse thigh infection model assessed as reduction of log10 CFU per thigh at 20 mg/kg, po; type: functional
In short: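 Mouse thigh infection with S. aureus ATCC29213 (MSSA), 10 animals per dosing group. Oral doses were 5, 10, 20, 40 and 80 mg/kg. The read-out was log CFU per thigh after treatment, and the reduction (ΔLogCFU/thigh) was reported.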

[25] = Tmax in po dosed mouse; type: ADME, organism-based; settings: in vivo
[26] = test system: Mus musculus; experiment: Dose normalized Cmax in po dosed mouse; type: ADME, organism-based; settings: in vivo
[27] = test system: Canis familiaris; experiment: Dose normalized AUC (0 to t) in po dosed dog; type: ADME, organism-based, Canis lupus familiaris; settings: in vivo
[28] = Oral bioavailability in rat; type: ADME, organism-based; settings: in vivo
[29] = Cmax in female rat at 5 mg/kg, po; type: ADME, organism-based; parameters: dose 5 mg/kg, route oral; settings: in vivo
[30] = Cmax in female rat at 15 mg/kg, po; type: ADME, organism-based; parameters: dose 15 mg/kg, route oral; settings: in vivo
[31] = Half life in male rat at 15 mg/kg, po; type: ADME, organism-based; parameters: dose 15 mg/kg, route oral; settings: in vivo
[32] = AUC (0 to t) in male rat at 5 mg/kg, po; type: ADME, organism-based; parameters: dose 5 mg/kg, route oral; settings: plasma
In short: (§2)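 Rat PK by gender, with single oral doses of 5, 15 and 45 mg/kg and an iv dose of 5 mg/kg. Tmax, Cmax, T1/2 and AUC0−t were reported per gender.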

[33] = AUC (0 to t) in female rat at 5 mg/kg, iv; type: ADME, organism-based; parameters: dose 5 mg/kg, route intravenous; settings: plasma; in short: as §2
[34] = test system: L5178Y; experiment: Mutagenicity in mouse tk +/- L5178Y cells assessed as increase in gene mutation frequency at 62.5 to 1000 ug/mL in presence of S9 fraction

Q: Which half-life [1] does the source give for `O=C1C=CN(c2c(F)cc(N3C[C@H](CNc4ccon4)OC3=O)c(F)c2F)CC1` [CONTEZOLID] here?
A: The half-life was 3.31 h.

Q: What about the Cmax [2] of the same molecule?
A: Its Cmax is 15.2 µg/mL.

Q: And the AUC(0-t) at 24 h [3]?
A: The AUC(0-t) at 24 h was 68.6 µg·h/mL.

Q: And the Cmax [4]?
A: Its Cmax is 26.4 µg/mL.

Q: And the Activity [5]?
A: The Activity was 37.16%.

Q: And the Activity [6]?
A: Its Activity is 83.4%.

Q: What about the Activity [7] of the same molecule?
A: Its Activity is 2.72 ×10⁹ /L.

Q: What about the Activity [8] of the same molecule?
A: Its Activity is 464.2 ×10⁹ /L.

Q: What about the AUC at 24 h [9] of the same molecule?
A: The AUC at 24 h was 319 µg·h/mL.

Q: And the IC50 [10]?
A: The IC50 was 103 µM.

Q: What about the selectivity ratio [11] of the same molecule?
A: Its selectivity ratio is 5.2.

Q: What about the “inhibition (INH)” value [12] of the same molecule?
A: Its value is “Not Active”.

Q: And the MIC50 [13]?
A: Its MIC50 is 0.5 mg/L (≈ 1.22 µM).

Q: What about the MIC90 [13] of the same molecule?
A: Its MIC90 is 0.5 mg/L (≈ 1.22 µM).

Q: What about the MIC50 [14] of the same molecule?
A: The MIC50 was 0.5 mg/L (≈ 1.22 µM).

Q: What about the MIC90 [14] of the same molecule?
A: Its MIC90 is 0.5 mg/L (≈ 1.22 µM).

Q: And the MIC50 [15]?
A: Its MIC50 is 0.5 mg/L (≈ 1.22 µM).

Q: What about the MIC90 [15] of the same molecule?
A: The MIC90 was 0.5 mg/L (≈ 1.22 µM).

Q: What about the MIC50 [16] of the same molecule?
A: Its MIC50 is 0.5 mg/L (≈ 1.22 µM).

Q: What about the MIC90 [16] of the same molecule?
A: Its MIC90 is 0.5 mg/L (≈ 1.22 µM).

Q: What about the Activity [17] of the same molecule?
A: The Activity was “Active”.

Q: What about the MIC [18] of the same molecule?
A: The MIC was 2 mg/L (≈ 4.9 µM).

Q: And the MIC [19]?
A: Its MIC is 2 mg/L (≈ 4.9 µM).

Q: And the MIC [20]?
A: Its MIC is 1 mg/L (≈ 2.45 µM).

Q: What about the MIC [21] of the same molecule?
A: Its MIC is 2 mg/L (≈ 4.9 µM).

Q: And the ED50 [22]?
A: The ED50 was 7.2 mg/kg.

Q: What about the ED50 [23] of the same molecule?
A: Its ED50 is 12 mg/kg.

Q: And the deltalog10CFU [24]?
A: Its deltalog10CFU is 3.33.

Q: What about the Tmax [25] of the same molecule?
A: The Tmax was 0.5 h.

Q: And the Cmax/dose [26]?
A: The Cmax/dose was 524 ng/mL/(mg/kg).

Q: And the AUCt/dose [27]?
A: Its AUCt/dose is 1664 ng·h/mL/mg/kg.

Q: What about the bioavailability [28] of the same molecule?
A: Its bioavailability is 109%.

Q: And the Cmax [29]?
A: Its Cmax is 9.39 µg/mL.

Q: And the Cmax [30]?
A: The Cmax was 17.2 µg/mL.

Q: And the half-life [31]?
A: The half-life was 1.18 h.

Q: And the AUC(0-t) [32]?
A: The AUC(0-t) was 10.2 µg·h/mL.

Q: And the AUC(0-t) [33]?
A: Its AUC(0-t) is 25.2 µg·h/mL.

Q: And the Activity [34]?
A: The Activity was “Non-toxic”.
